Reference: ChEMBL document CHEMBL5360645, “Re-Exploring the Anthracycline Chemical Space for Better Anti-Cancer Compounds” (J Med Chem, 2023)
Calls of active or inactive are those of the source. The rule behind the calls is not given here.

Tests used:
Format in all cases: functional, cell-based
K562 [1] = assay: Cytotoxicity against human K562 cells incubated for 2 hrs by cell titre blue viability assay; details: K562, 2 h
Method in brief: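 Viability read by CellTiter-Blue, normalized to untreated control and background-corrected. Media: K562 RPMI-1640, MelJuSo IMDM, U2OS DMEM, each with 8% FCS; 5% CO2, 37 °C.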

MEL-JUSO [2] = assay: Effect of chromatin damage activity in human MEL-JUSO cells stably expressing PAGFPH2A assessed as histone eviction measured upto 60 mins measured by confocal microscopic analysis
MEL-JUSO [3] = assay: Cytotoxicity against human MEL-JUSO cells incubated for 2 hrs by cell titre blue viability assay
K562 [4] = assay: Induction of DNA damage in human K562 cells assessed as increase in gammaH2AX at 10 uM for 2 hrs by Western blotting analysis
Method in brief: (§1)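 K562 cells treated 2 h with drug (10 μM; also 1 and 5 μM), washed and lysed directly in SDS sample buffer. Lysates separated by SDS-PAGE and blotted to PVDF. Probed for γH2AX (1:1000) with β-actin loading control and IRDye 800CW anti-mouse secondary; infrared imaging. γH2AX normalized to actin. Etoposide was the positive control. At 10 μM: mean ± SD of three independent experiments.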

U2OS = assay: Cytotoxicity against human U2OS cells incubated for 2 hrs by cell titre blue viability assay
K562 [5] = assay: Induction of DNA damage in human K562 cells assessed as increase in gammaH2AX at 1 to 5 uM for 2 hrs by Western blotting analysis; details: dose 1-5 µM; method in brief: as §1
K562 [6] = assay: Induction of DNA damage in human K562 cells assessed as DNA double strand break measured by constant gel field electrophoresis
Method in brief: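 Double-strand breaks resolved by constant-field gel electrophoresis and quantified as broken DNA relative to total DNA. Etoposide was the positive control. Mean ± SD of three independent experiments.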

With COc1cccc2c1C(=O)c1c(O)c3c(c(O)c1C2=O)C[C@@](O)(C(=O)CO)C[C@@H]3O[C@H]1C[C@H](N2CCC2)[C@H](O)[C@H](C)O1 the IC50 (K562 [1]) was 379 nM, the Activity (MEL-JUSO [2]) was “Active” and the IC50 (MEL-JUSO [3]) was 297 nM. For the same molecule, the Activity (K562 [4]) was “inactive”, the IC50 (U2OS) was 159 nM and the Activity (K562 [5]) was “inactive”. For the same molecule, the Activity (K562 [6]) was “inactive”.
For COc1cccc2c1C(=O)c1c(O)c3c(c(O)c1C2=O)C[C@@](O)(C(=O)CO)C[C@@H]3O[C@H]1C[C@H](N)[C@H](O)[C@H](C)O1 [DOXORUBICIN], the Activity (MEL-JUSO [2]) was “Active”, the IC50 (MEL-JUSO [3]) was 523 nM and the IC50 (U2OS) was 339 nM.
Molecule COc1cccc2c1C(=O)c1c(O)c3c(c(O)c1C2=O)C[C@@](O)(C(C)=O)C[C@@H]3O[C@H]1C[C@H](N)[C@H](O)[C@H](C)O1 [DAUNORUBICIN] has an IC50 (MEL-JUSO [3]) of 286 nM and an IC50 (U2OS) of 61 nM.
In the case of CC(=O)[C@]1(O)Cc2c(O)c3c(c(O)c2[C@@H](O[C@H]2C[C@H](N(C)C)[C@H](O[C@H]4C[C@H](O)[C@H](O[C@H]5CCC(=O)[C@H](C)O5)[C@H](C)O4)[C@H](C)O2)C1)C(=O)c1ccccc1C3=O, the IC50 (K562 [1]) is reported as 20 nM, the IC50 (MEL-JUSO [3]) is reported as 8 nM and the Activity (K562 [4]) is reported as “inactive”. The IC50 (U2OS) was 12 nM, the Activity (K562 [5]) was “inactive” and the Activity (K562 [6]) was “inactive”.
For COc1cccc2c1C(=O)c1c(O)c3c(c(O)c1C2=O)C[C@@](O)(CCO)C[C@@H]3O[C@H]1C[C@H](N(C)C)[C@H](O)[C@H](C)O1, the IC50 (K562 [1]) was 1620 nM, the Activity (MEL-JUSO [2]) was “Active” and the IC50 (MEL-JUSO [3]) was 2870 nM. The Activity (K562 [4]) was “inactive”, the IC50 (U2OS) was 4210 nM and the Activity (K562 [5]) was “inactive”. For the same molecule, the Activity (K562 [6]) was “inactive”.
CC(=O)[C@]1(O)Cc2c(O)c3c(c(O)c2[C@@H](O[C@H]2C[C@H](N)[C@H](O)[C@H](C)O2)C1)C(=O)c1ccccc1C3=O [IDARUBICIN] gave an IC50 (MEL-JUSO [3]) of 89 nM and an IC50 (U2OS) of 24 nM.
COc1cccc2c1C(=O)c1c(O)c3c(c(O)c1C2=O)C[C@@](O)(CCO)C[C@@H]3O[C@H]1C[C@H](N)[C@H](O)[C@H](C)O1 [13-DEOXYDOXORUBICIN] was tested, and the IC50 (K562 [1]) was 1790 nM, the IC50 (MEL-JUSO [3]) was 1150 nM and the Activity (K562 [4]) was “Active”. For the same molecule, the IC50 (U2OS) was 891 nM, the Activity (K562 [5]) was “Active” and the Activity (K562 [6]) was “Active”.
With CC[C@]1(O)Cc2c(O)c3c(c(O)c2[C@@H](O[C@H]2C[C@H](N(C)C)[C@H](O)[C@H](C)O2)C1)C(=O)c1c(OC)cccc1C3=O the IC50 (K562 [1]) was 1180 nM, the Activity (MEL-JUSO [2]) was “Active” and the IC50 (MEL-JUSO [3]) was 1810 nM. The Activity (K562 [4]) was “inactive”, the IC50 (U2OS) was 1360 nM and the Activity (K562 [5]) was “inactive”. For the same molecule, the Activity (K562 [6]) was “inactive”.
COc1cccc2c1C(=O)c1c(O)c3c(c(O)c1C2=O)C[C@@](O)(C(=O)CO)C[C@@H]3O[C@H]1C[C@H](O)[C@H](N)[C@H](C)O1 was tested, and the IC50 (K562 [1]) was 381 nM, the IC50 (MEL-JUSO [3]) was 998 nM and the Activity (K562 [4]) was “Active”. The IC50 (U2OS) was 1120 nM, the Activity (K562 [5]) was “Active” and the Activity (K562 [6]) was “Active”.
With COc1cccc2c1C(=O)c1c(O)c3c(c(O)c1C2=O)C[C@@](O)(C(=O)CO)C[C@@H]3O[C@H]1C[C@H](N2CCCCC2)[C@H](O)[C@H](C)O1 the IC50 (K562 [1]) was 195 nM, the Activity (MEL-JUSO [2]) was “Active” and the IC50 (MEL-JUSO [3]) was 78 nM. For the same molecule, the Activity (K562 [4]) was “inactive”, the IC50 (U2OS) was 105 nM and the Activity (K562 [5]) was “inactive”. For the same molecule, the Activity (K562 [6]) was “inactive”.
In the case of COc1cccc2c1C(=O)c1c(O)c3c(c(O)c1C2=O)C[C@@](O)(C(=O)CO)C[C@@H]3O[C@H]1C[C@H](N2CCOCC2)[C@H](O)[C@H](C)O1, the IC50 (K562 [1]) is reported as 64 nM, the Activity (MEL-JUSO [2]) is reported as “Active” and the IC50 (MEL-JUSO [3]) is reported as 51 nM. The Activity (K562 [4]) was “inactive”, the IC50 (U2OS) was 77 nM and the Activity (K562 [5]) was “inactive”. For the same molecule, the Activity (K562 [6]) was “inactive”.
In the case of CC[C@@]1(O)C[C@H](O[C@H]2C[C@H](N(C)C)[C@H](O)[C@H](C)O2)c2c(O)c3c(c(O)c2[C@H]1C(=O)OC)C(=O)c1cccc(O)c1C3=O, the IC50 (K562 [1]) is reported as 1100 nM, the IC50 (MEL-JUSO [3]) is reported as 835 nM and the Activity (K562 [4]) is reported as “inactive”. The IC50 (U2OS) was 1130 nM, the Activity (K562 [5]) was “inactive” and the Activity (K562 [6]) was “inactive”.
For COc1cccc2c1C(=O)c1c(O)c3c(c(O)c1C2=O)C[C@@](O)(C(=O)CO)C[C@@H]3O[C@H]1C[C@H](N(C)C)[C@H](O[C@H]2C[C@H](O)[C@H](O[C@H]3CCC(=O)[C@H](C)O3)[C@H](C)O2)[C@H](C)O1 (single isomer, unassigned), the IC50 (K562 [1]) was 19 nM, the Activity (MEL-JUSO [2]) was “Active” and the Activity (K562 [4]) was “inactive”. For the same molecule, the IC50 (U2OS) was 11 nM, the Activity (K562 [5]) was “inactive” and the Activity (K562 [6]) was “inactive”.
COc1cccc2c1C(=O)c1c(O)c3c(c(O)c1C2=O)C[C@@](O)(C(=O)CO)C[C@@H]3O[C@H]1C[C@H](N=[N+]=[N-])[C@H](O)[C@H](C)O1 was tested, and the IC50 (K562 [1]) was 84 nM, the Activity (MEL-JUSO [2]) was “Active” and the IC50 (MEL-JUSO [3]) was 1220 nM. The Activity (K562 [4]) was “Active”, the IC50 (U2OS) was 10000 nM and the Activity (K562 [5]) was “Active”. For the same molecule, the Activity (K562 [6]) was “Active”.
In the case of CC[C@]1(O)Cc2c(O)c3c(c(O)c2[C@@H](O[C@H]2C[C@H](N)[C@H](O)[C@H](C)O2)C1)C(=O)c1c(OC)cccc1C3=O, the IC50 (K562 [1]) is reported as 42 nM, the IC50 (MEL-JUSO [3]) is reported as 372 nM and the Activity (K562 [4]) is reported as “Active”. For the same molecule, the IC50 (U2OS) was 237 nM, the Activity (K562 [5]) was “Active” and the Activity (K562 [6]) was “Active”.
CC(=O)[C@]1(O)Cc2c(O)c3c(c(O)c2[C@@H](O[C@H]2C[C@H](N)[C@H](O[C@H]4C[C@H](O)[C@H](O[C@H]5CCC(=O)[C@H](C)O5)[C@H](C)O4)[C@H](C)O2)C1)C(=O)c1ccccc1C3=O was tested, and the IC50 (K562 [1]) was 230 nM, the IC50 (MEL-JUSO [3]) was 680 nM and the Activity (K562 [4]) was “Active”. The IC50 (U2OS) was 376 nM, the Activity (K562 [5]) was “Active” and the Activity (K562 [6]) was “Active”.
With COc1cccc2c1C(=O)c1c(O)c3c(c(O)c1C2=O)C[C@@](O)(C(=O)CO)C[C@@H]3O[C@H]1C[C@H](O)[C@H](N(C)C)[C@H](C)O1 the IC50 (K562 [1]) was 129 nM, the Activity (MEL-JUSO [2]) was “Active” and the IC50 (MEL-JUSO [3]) was 433 nM. It also gave an IC50 (U2OS) of 285 nM.
For COc1cccc2c1C(=O)c1c(O)c3c(c(O)c1C2=O)C[C@@](O)(C(=O)CO)C[C@@H]3O[C@H]1C[C@H](N2CCCC2)[C@H](O)[C@H](C)O1, the IC50 (K562 [1]) was 172 nM, the Activity (MEL-JUSO [2]) was “Active” and the IC50 (MEL-JUSO [3]) was 73 nM. For the same molecule, the Activity (K562 [4]) was “inactive”, the IC50 (U2OS) was 122 nM and the Activity (K562 [5]) was “inactive”. For the same molecule, the Activity (K562 [6]) was “inactive”.
In the case of CC[C@@]1(O)C[C@H](O[C@H]2C[C@H](N)[C@H](O)[C@H](C)O2)c2c(O)c3c(c(O)c2[C@H]1C(=O)OC)C(=O)c1cccc(O)c1C3=O, the IC50 (K562 [1]) is reported as 5320 nM, the IC50 (MEL-JUSO [3]) is reported as 4290 nM and the Activity (K562 [4]) is reported as “Active”. For the same molecule, the IC50 (U2OS) was 10000 nM, the Activity (K562 [5]) was “Active” and the Activity (K562 [6]) was “Active”.
In the case of CC[C@@]1(O)C[C@H](O[C@H]2C[C@H](N(C)C)[C@H](O[C@H]3C[C@H](O)[C@H](O[C@H]4CCC(=O)[C@H](C)O4)[C@H](C)O3)[C@H](C)O2)c2c(cc3c(c2O)C(=O)c2c(O)cccc2C3=O)[C@H]1C(=O)OC [ACLARUBICIN], the IC50 (K562 [1]) is reported as 31 nM, the IC50 (MEL-JUSO [3]) is reported as 99 nM and the Activity (K562 [4]) is reported as “inactive”. For the same molecule, the IC50 (U2OS) was 209 nM, the Activity (K562 [5]) was “inactive” and the Activity (K562 [6]) was “inactive”.
With COc1cccc2c1C(=O)c1c(O)c3c(c(O)c1C2=O)C[C@@](O)(C(=O)CO)C[C@@H]3O[C@H]1C[C@H](O)[C@H](O)[C@H](C)O1 [HYDROXYRUBICIN] the IC50 (K562 [1]) was 856 nM, the Activity (MEL-JUSO [2]) was “Active” and the IC50 (MEL-JUSO [3]) was 1900 nM. For the same molecule, the Activity (K562 [4]) was “Active”, the IC50 (U2OS) was 6790 nM and the Activity (K562 [5]) was “Active”. The Activity (K562 [6]) was “Active”.
With COc1cccc2c1C(=O)c1c(O)c3c(c(O)c1C2=O)C[C@@](O)(C(=O)CO)C[C@@H]3O[C@H]1CC[C@H](O)[C@H](C)O1 the IC50 (K562 [1]) was 1620 nM, the Activity (MEL-JUSO [2]) was “Active” and the IC50 (MEL-JUSO [3]) was 2430 nM. The Activity (K562 [4]) was “Active”, the IC50 (U2OS) was 10000 nM and the Activity (K562 [5]) was “Active”. For the same molecule, the Activity (K562 [6]) was “Active”.
